High-throughput results (PubChem)
Rows were chosen to be rich in hits. Some 3% of all compounds tested hit in one or more screens of this group.
S1P3 ag: activates the human S1P3 receptor. Q99500. S1P3 NFAT-BLA reporter cells, agonism, FRET ratio; relative to 1 µM S1P, basal subtracted. activation, % at 4.5 µM. actives 0.1% (n = 60,000). AID 373;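 active = activation above the screen-wide mean plus 3 SD, cut at about 4.5% in these data, passing the limit was not always enough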
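Assay system: stable CHO line with human S1P3, Gα16, NFAT-BLA reporter; Detection: FRET β-lactamase substrate fluorescence, excitation 405 nm, 460/535 nm emission ratio, background-subtracted; Read-out: percent activation versus median 1 µM S1P response, basal-subtracted, per plate; Incubation: cells plated overnight, compound 4 h 37 °C, substrate 2 h RT.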
5-HT1A blocker: 5-HT1a (human) receptor antagonism; actives 0.68% (n = 62,000); CHO 5-HT1a Ga15 NFAT-bla reporter, antagonist mode; AID 612; inhibition, % at 10 µM;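 active = inhibition above the mean of all tested compounds plus 3 SD, cut at about 43% in these data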;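 also: receptor stimulated by 5-CT agonist at 100 nM near EC80; beta-lactamase reporter measured by ratiometric fluorescence of a cleavable substrate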
HTR1E agonist: activates the human 5-HT1E serotonin receptor; activation, % at 6 µM; actives 0.69% (n = 65,000); P28566; CHO 5-HT1E Ga15 NFAT-bla reporter, FRET; 0% DMSO wells, 100% control agonist wells;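 active = activation above a set limit, the screen-wide mean activation plus 3 SD, cut at about 8.5% in these data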;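 also: 100% = positive control agonist at 1 µM giving full maximal response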
Target sequence (P28566 whole entry, looked up): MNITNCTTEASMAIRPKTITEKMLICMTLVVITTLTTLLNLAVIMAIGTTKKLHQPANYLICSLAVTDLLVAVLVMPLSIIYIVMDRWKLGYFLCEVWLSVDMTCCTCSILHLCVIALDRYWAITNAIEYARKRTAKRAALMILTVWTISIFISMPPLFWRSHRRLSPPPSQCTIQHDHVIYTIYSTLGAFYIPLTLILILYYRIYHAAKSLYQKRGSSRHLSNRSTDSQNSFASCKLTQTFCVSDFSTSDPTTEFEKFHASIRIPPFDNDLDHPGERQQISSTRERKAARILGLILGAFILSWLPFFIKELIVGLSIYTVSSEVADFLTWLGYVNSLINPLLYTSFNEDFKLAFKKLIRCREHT
5HT1a ag: activates the human 5-HT1a serotonin receptor; P08908; CHO 5-HT1a Ga15 NFAT-bla reporter, FRET ratio; 0% basal, 100% maximal reference agonist; activation, % at 10 µM; actives 0.56% (n = 65,000); AID 567;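 active = activation above the screen-wide mean activation plus 3 SD, cut at about 19% in these data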;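 also: 0% = DMSO wells and 100% = 5-CT at EC100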
5HT1E antag: antagonists of human 5-HT1E serotonin receptor; inhibition, % at 6 µM; P28566; actives 0.99% (n = 65,000); CHO 5-HT1E Ga15 NFAT-bla reporter, FRET, antagonist;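 active = inhibition above a set limit, the mean inhibition across every tested compound plus 3 SD, cut at about 29% in these data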;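 also: signal is the 460 over 535 nm emission ratio of beta-lactamase substrate; 0% = agonist plus DMSO wells and 100% = wells without agonist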
S1P1 ag pot: activates or potentiates agonism at human S1P1 receptor; P21453; S1P1 CRE-bla cells, forskolin, beta-lactamase FRET, potentiator mode; S1P1 agonist co-added at EC20, 2 nM; 100% = saturating reference agonist, 0% = basal; activation, % at 9.5 µM; actives 0.57% (n = 56,000); AID 449;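 active = activation above a cutoff set at the mean activation of all tested compounds plus 3 SD, cut at about 54% in these data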;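 also: forskolin at 4 µM as EC80 and the EC20 agonist is SEW2871; 100% = SEW2871 at its EC100 plus forskolin at EC80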
An asterisk follows results filed as active.

Screening CCN(CC)S(=O)(=O)c1ccc(Nc2cc(C)nc3ncnn23)cc1 returned S1P3 ag -1.2, 5-HT1A blocker -0.7, HTR1E agonist 0.8, 5HT1a ag 0.5, 5HT1E antag -0.1 and S1P1 ag pot -23.5.
Screening COC(=O)c1[nH]c2c(c1C)C(=O)CC(c1ccccc1)C2 (centres undefined) returned S1P3 ag -1.0, 5-HT1A blocker 54.8*, HTR1E agonist -1.9, 5HT1a ag -0.7, 5HT1E antag 68.1* and S1P1 ag pot -25.7.
For N#C/C(=C/c1ccc(N2CCCCCC2)o1)c1ccc(F)cc1 the results were S1P3 ag -2.2, 5-HT1A blocker 87.3*, HTR1E agonist -0.1, 5HT1a ag -4.9, 5HT1E antag 89.7* and S1P1 ag pot 128.7.
O=c1[nH]c2ccccc2n1CCCSc1cnc2ccccc2n1 was read as S1P3 ag -0.4, 5-HT1A blocker 18.0, HTR1E agonist 2.0, 5HT1a ag 1.1, 5HT1E antag 9.9 and S1P1 ag pot 44.8.
Screening COc1ccc(C2CCCN2C(=O)Nc2ccc(F)cc2)cc1OC (centres undefined) returned S1P3 ag -0.2, 5-HT1A blocker 1.2, HTR1E agonist -0.6, 5HT1a ag 15.8, 5HT1E antag 21.0 and S1P1 ag pot -12.8.
`CC(=O)Nc1ccc2nc(-c3cccnc3)[nH]c2c1` gave 5-HT1A blocker -5.9, HTR1E agonist 16.6*, 5HT1a ag -2.3 and 5HT1E antag -5.0.
For O=S(=O)(c1ccc(S(=O)(=O)N(Cc2ccc(F)cc2)C2CCCC2)cc1)N1CCCC1 the results were S1P3 ag -0.8, 5-HT1A blocker 29.1, HTR1E agonist -1.1, 5HT1a ag 1.4, 5HT1E antag 31.3* and S1P1 ag pot 16.5.
Cn1cc(CN2CCN(c3ccccc3)CC2)c2ccccc21 was read as 5-HT1A blocker 13.3, HTR1E agonist 11.9*, 5HT1a ag -2.8 and 5HT1E antag -8.2.
`Cn1c2ccccc2c2nnc(SCN3C(=O)c4ccccc4C3=O)nc21` gave S1P3 ag -0.7, 5-HT1A blocker -7.9, HTR1E agonist -0.9, 5HT1a ag 0.9, 5HT1E antag 5.5 and S1P1 ag pot -33.0.
`O=C(Nc1ccc(Oc2ccccc2)cc1)c1cnc2n(c1=O)CCS2` gave S1P3 ag -1.3, 5-HT1A blocker -2.9, HTR1E agonist 0.2, 5HT1a ag 1.7, 5HT1E antag 11.1 and S1P1 ag pot 94.0*.
CC(=O)c1ccc(NS(=O)(=O)c2cccc(C)c2)cc1 was read as 5-HT1A blocker 0.0, HTR1E agonist -0.1, 5HT1a ag -1.0 and 5HT1E antag -1.2.
`Cc1ccc(-c2nc3ccccc3[nH]2)cc1NC(=O)c1ccco1` gave S1P3 ag -1.8, 5-HT1A blocker -1.3, HTR1E agonist -0.8, 5HT1a ag -0.5, 5HT1E antag 11.0 and S1P1 ag pot -19.2.
O=C(Cn1cccc1C(=O)c1ccccc1)NCc1cccs1 was read as S1P3 ag -1.1, 5-HT1A blocker 5.9, HTR1E agonist 28.9*, 5HT1a ag -2.1, 5HT1E antag 3.9 and S1P1 ag pot 0.6.
CN1/C(=C\C(=O)COc2ccc3c(c2)OCO3)C(C)(C)c2ccccc21 was read as S1P3 ag -1.0, 5-HT1A blocker 10.5, HTR1E agonist 13.8*, 5HT1a ag -4.9, 5HT1E antag 0.7 and S1P1 ag pot 28.8.
For Cc1cc(Oc2ccc(-c3ccccc3)cc2)n2ncnc2n1 the results were S1P3 ag 0.5, 5-HT1A blocker 46.3*, HTR1E agonist -0.1, 5HT1a ag -2.7, 5HT1E antag 34.1* and S1P1 ag pot 6.3.
`N#CCCS(=O)(=O)c1nnnn1-c1ccccc1` gave S1P3 ag -1.0, 5-HT1A blocker 86.7*, HTR1E agonist -1.4, 5HT1a ag 0.5, 5HT1E antag 79.4* and S1P1 ag pot 70.0*.
For O=C(NCc1ccc2c(c1)OCO2)C1CCN(Cc2cnn(-c3ccccc3)c2-n2cccc2)CC1 the results were 5-HT1A blocker -3.8, HTR1E agonist 12.3*, 5HT1a ag 0.2 and 5HT1E antag 0.0.
Screening CC(C)(C)n1nnnc1C(c1cccc(C#N)c1)N1CCN2CCCC2C1 (centres undefined) returned S1P3 ag 0.8, 5-HT1A blocker -7.2, HTR1E agonist 1.0, 5HT1a ag 0.8, 5HT1E antag -5.6 and S1P1 ag pot 9.5.
Screening CCCOc1ccccc1C1CC(=O)NC2=C1C(=O)CCC2 (centres undefined) returned S1P3 ag -0.4, 5-HT1A blocker 11.9, HTR1E agonist -0.1, 5HT1a ag -3.3, 5HT1E antag 13.0 and S1P1 ag pot -19.9.
For Cc1ccc(C)c(NC(=O)CNS(=O)(=O)c2ccccc2)c1 the results were S1P3 ag -1.5, 5-HT1A blocker 3.2, HTR1E agonist -1.2, 5HT1a ag -0.4 and 5HT1E antag -0.6.
`CC1CC(C)CN(c2nc3c(c(=O)n(C)c(=O)n3C)n2CCSc2nc3ccccc3o2)C1` (centres undefined) gave S1P3 ag 0.4, 5-HT1A blocker -8.1, HTR1E agonist 0.2, 5HT1a ag -1.3, 5HT1E antag -6.7 and S1P1 ag pot -6.2.
CC(C)=CCC(C)(C)CNC(=O)NC1CCCCC1 was read as S1P3 ag -2.2, HTR1E agonist -1.1, 5HT1a ag -2.4, 5HT1E antag 99.1* and S1P1 ag pot 10.4.
Screening COc1ccc(OC)c(CNc2nc3ccccc3n2CCN2CCCCC2)c1 returned S1P3 ag -2.1, 5-HT1A blocker 28.9, HTR1E agonist -0.4, 5HT1a ag -0.7, 5HT1E antag -1.0 and S1P1 ag pot 3.3.
Screening O=C(CN1C(=O)c2ccccc2S1(=O)=O)N1CCc2ccccc2C1 returned S1P3 ag -0.4, 5-HT1A blocker -10.6, HTR1E agonist 0.5, 5HT1a ag 0.1, 5HT1E antag -9.7 and S1P1 ag pot -26.8.
For Clc1ccc(CSc2nnc(-c3ccncc3)o2)c(Cl)c1 the results were S1P3 ag 0.8, 5-HT1A blocker -10.7, HTR1E agonist -0.3, 5HT1a ag 0.2, 5HT1E antag 7.2 and S1P1 ag pot 76.0*.
Screening O=C(c1noc2c1CCCC2)N1CCN(C(c2ccccc2)c2ccccc2)CC1 returned S1P3 ag 0.3, 5-HT1A blocker -0.3, HTR1E agonist -0.1, 5HT1a ag -4.2, 5HT1E antag -6.9 and S1P1 ag pot 29.7.
